Measurements reported in article PMC12065821 (Scientific Reports, 2025).
Where a SMILES comes first, the peptide text is derived from it. Bridges are numbered along the chain shown (N, C = ends). [ ]: non-standard residue; d: D form. The star is where a group is joined. X1 = CC[C@H](C)CCCCC(=O)*; Dab = NCC[C@H](N)C(=O)O

Columns and labels:
[1] = rats; CMS and formed colistin; cited from earlier work
[2] = cited from earlier work
[3] = PK-TD model, PK component; type: in vivo; details: rats, one-compartment PK-TD model, mean ± SD
How it was run: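 Plasma prodrug and formed colistin/colistin B concentrations after i.p. dosing were fitted by a compartmental model. The final model used one compartment each for prodrug and formed drug, a conversion rate constant, and linear first-order total clearance from both. Fit was judged by R², AIC, BIC and visual inspection. Estimates are mean ± SD.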

[4] = Kidney PK of CMS/CMS-E2 and formed colistin/colistin B; type: in vivo, rats; details: for Kp: kidney (cortex) / plasma, colistin/colistin B; for AUC0-inf formed colistin/colistin B in kidneys / Tmax formed colistin/colistin B in kidneys / t1/2 formed colistin/colistin B in kidneys / Cmax formed colistin/colistin B in kidneys / AUC0-inf CMS/CMS-E2 in kidneys / Tmax CMS/CMS-E2 in kidneys / t1/2 CMS/CMS-E2 in kidneys / Cmax CMS/CMS-E2 in kidneys: rat kidney cortex, LC-MS/MS; for AUC0-inf formed colistin/colistin B in kidneys / Tmax formed colistin/colistin B in kidneys / t1/2 formed colistin/colistin B in kidneys / AUC0-inf CMS/CMS-E2 in kidneys / Tmax CMS/CMS-E2 in kidneys / t1/2 CMS/CMS-E2 in kidneys: NCA; for Cmax formed colistin/colistin B in kidneys / Cmax CMS/CMS-E2 in kidneys: mean ± SD
How it was run: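 Male Sprague-Dawley rats (300 ± 15 g) got one i.p. dose in saline. At each sampling time rats were anaesthetised with tiletamine-zolazepam (40 mg/kg) and killed, and the left kidney was frozen at −70 °C. Kidney cortex was homogenised in saline (1:10 m/v, 1% BSA). Samples went through WCX solid-phase extraction with polymyxin B1 internal standard, then LC-MS/MS. Prodrug was calculated as total (after […] sulfuric acid hydrolysis) minus free colistin/colistin B. Parameters came from non-compartmental analysis.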

[5] = Plasma PK of CMS/CMS-E2 and formed colistin/colistin B; type: in vivo, rats; details: rat plasma, LC-MS/MS, NCA, mean ± SD
How it was run: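 Male Sprague-Dawley rats were dosed once i.p. in saline, and serial jugular-vein blood was taken before and after dosing. Blood was heparinised (1%), spun at 4,982 × g for 10 min at 4 °C, and plasma stored at −70 °C. Plasma (40 µL) went through WCX solid-phase extraction with polymyxin B1 internal standard, then LC-MS/MS. Prodrug was total (acid-hydrolysed) minus free analyte. […] Values are mean ± SD, compared by Wilcoxon rank sum.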

rats [6] = experiment: Regression of kidney colistin/colistin B concentrations against CR, BUN, SQS; type: in vivo; details: 95% CI
patients = details: plasma colistin; cited from earlier work
rats [7] = experiment: PK-TD model, TD component; type: in vivo; details: i.p., mean ± SD
How it was run: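 Plasma creatinine and BUN time courses were linked to plasma colistin/colistin B through an indirect hypothetical effect compartment. K_e is the rate constant from the central to the effect compartment. The effect was linear: E = E₀ + S·C_e, with E₀ the pre-dose baseline. T_lag was calculated as 1/K_e. Fit was judged by R², AIC, BIC and visual inspection. Parameters are mean ± SD.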

rats [8] = experiment: Renal histological examination; type: in vivo; details: rat kidney; for maximal SQS: mean ± SD, SD
rats [9] = experiment: Maximal tolerability dose; type: in vivo; details: intraperitoneal
rats [10] = experiment: Kidney injury biomarkers: plasma CR and BUN; type: in vivo; details: rat plasma, mean ± SD
How it was run: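 Rats (male Sprague-Dawley) received one i.p. injection in saline, with a saline control group. Plasma came from serial heparinised jugular-vein samples, plus blood taken at sacrifice in a second cohort. Creatinine and blood urea nitrogen were measured on an automatic biochemical analyser. Peak levels and times to peak were taken from the time profiles and given as mean ± SD.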

[11] = single i.p. CMS or CMS-E2 20 mg/kg CBA
[12] = single i.p. CMS or CMS-E2 20 mg/kg CBA, SD
[13] = rats, single i.p. CMS or CMS-E2 20 mg/kg CBA
[14] = single i.p. CMS-E2 40 mg/kg CBA

For `CC[C@H](C)CCCCC(=O)N[C@@H](CCN)C(=O)N[C@H](C(=O)N[C@@H](CCN)C(=O)N[C@H]1CCNC(=O)[C@H]([C@@H](C)O)NC(=O)[C@H](CCN)NC(=O)[C@H](CCN)NC(=O)[C@H](CC(C)C)NC(=O)[C@@H](CC(C)C)NC(=O)[C@H](CCN)NC1=O)[C@@H](C)O` [colistin, Colistin] (X1-[Dab]T[Dab][Dab][Dab][dL]L[Dab][Dab]T; lactam 4-C), the “t1/2 in prior reports” value [1] is given as 0.533 to 1.8 h, the “fraction undergoing glomerular filtration into the tubular lumen” value [2] is given as 18% and the “CLcolistin/colistin B (total body clearance)” value ([3]; single i.p. CMS 10 mg/kg CBA) is given as 2.57 ± 0.420 mL/min/kg. It also gave a Kp ([4]; male, Sprague-Dawley, rat, ip, 10 mg/kg CBA, Kidney/plasma ratio of AUC0-inf, rats, single i.p. CMS 10 mg/kg CBA) of 31.6, a Kp ([4]; male, Sprague-Dawley, rat, ip, 10 mg/kg CBA, Kidney/plasma ratio of Cmax, rats, single i.p. CMS 10 mg/kg CBA) of 13.7 and a Kp ([4]; male, Sprague-Dawley, rat, ip, 20 mg/kg CBA, Kidney/plasma ratio of AUC0-inf, rats, single i.p. CMS or CMS-E2 20 mg/kg CBA) of 26.1. The tissue level at time at 8 h ([4]; male, Sprague-Dawley, rat, kidney cortex, ip, 10 mg/kg CBA, SD) was 3550 ± 594 ng/g, the tissue level at time at 24 h ([4]; male, Sprague-Dawley, rat, kidney cortex, ip, 20 mg/kg CBA, SD) was 5970 ± 1850 ng/g and the “AUC0-inf formed colistin/colistin B in kidneys” value ([4]; single i.p. CMS 10 mg/kg CBA) was 64.7 µg·h/g. For the same molecule, the “Tmax formed colistin/colistin B in kidneys” value ([4]; single i.p. CMS 10 mg/kg CBA) was 2 h, the “t1/2 formed colistin/colistin B in kidneys” value ([4]; single i.p. CMS 10 mg/kg CBA) was 1.21 h and the “Cmax formed colistin/colistin B in kidneys” value ([4]; single i.p. CMS 10 mg/kg CBA, SD) was 10.4 ± 3.13 µg/g. The “AUC0-inf formed colistin/colistin B in kidneys” value ([4]; single i.p. CMS 20 mg/kg CBA) was 603 µg·h/g, the “t1/2 formed colistin/colistin B in kidneys” value ([4]; single i.p. CMS 20 mg/kg CBA) was 6.23 h and the “Tmax formed colistin/colistin B in kidneys” value [4, 11] was 6 h. The “Cmax formed colistin/colistin B in kidneys” value [4, 12] was 53.6 ± 11.0 µg/g, the “Kidney/plasma ratio of Cmax, colistin/colistin B” value [4, 13] was 12.7 and the “AUC0-inf formed colistin/colistin B in plasma” value ([5]; single i.p. CMS 10 mg/kg CBA) was 2050 ± 371 ng·h/mL. The “Cmax formed colistin/colistin B in plasma” value ([5]; single i.p. CMS 10 mg/kg CBA) was 764 ± 123 ng/mL, the “Tmax formed colistin/colistin B in plasma” value ([5]; single i.p. CMS 10 mg/kg CBA) was 2.00 ± 0.00 h and the “t1/2 formed colistin/colistin B in plasma” value ([5]; single i.p. CMS 10 mg/kg CBA) was 0.74 ± 0.0768 h. For the same molecule, the “AUC0-inf formed colistin/colistin B in plasma” value [5, 11] was 23100 ± 7460 ng·h/mL, the “Cmax formed colistin/colistin B in plasma” value [5, 11] was 3990 ± 1520 ng/mL and the “Tmax formed colistin/colistin B in plasma” value [5, 11] was 3.55 ± 0.891 h. For the same molecule, the “t1/2 formed colistin/colistin B in plasma” value [5, 11] was 1.88 ± 0.672 h, the “regression coefficient between kidney concentration and SQS” value (rats [6]; ordered logistic regression) was 0.10 and the “regression coefficient between kidney concentration and contemporaneous BUN” value (rats [6]; simple linear regression) was 0.27. For the same molecule, the “regression coefficient between kidney concentration and contemporaneous CR” value (rats [6]; simple linear regression) was 0.74 and the “steady-state trough concentration associated with increased nephrotoxicity” value (patients) was over 2.2 mg/L.
In the case of Colistin B methanesulphonate [CMS-E2], the “CLCMS/CMS-E2 (total body clearance)” value [3, 14] is reported as 3.20 ± 1.74 mL/min/kg, the “Ka CMS/CMS-E2 (absorption rate)” value [3, 14] is reported as 0.673 ± 0.208 h⁻¹ and the “V (volume of distribution)” value [3, 14] is reported as 0.291 ± 0.105 L/kg. For the same molecule, the “AUC0-inf CMS/CMS-E2 in kidneys” value [4, 11] was 289 µg·h/g, the “Tmax CMS/CMS-E2 in kidneys” value [4, 11] was 2 h and the “t1/2 CMS/CMS-E2 in kidneys” value [4, 11] was 0.56 h. The “Cmax CMS/CMS-E2 in kidneys” value [4, 12] was 105 ± 25.3 µg/g, the “AUC0-inf CMS/CMS-E2 in kidneys” value [4, 14] was 2496 µg·h/g and the “Tmax CMS/CMS-E2 in kidneys” value [4, 14] was 4 h. For the same molecule, the “t1/2 CMS/CMS-E2 in kidneys” value [4, 14] was 2.02 h, the “Cmax CMS/CMS-E2 in kidneys” value ([4]; single i.p. CMS-E2 40 mg/kg CBA, SD) was 379 ± 85.5 µg/g and the “Kidney/plasma ratio of Cmax, CMS/CMS-E2” value [4, 13] was 5.50. The “Kidney/plasma ratio of Cmax, CMS/CMS-E2” value ([4]; rats, single i.p. CMS-E2 40 mg/kg CBA) was 7.44, the “AUC0-inf CMS/CMS-E2 in plasma” value [5, 11] was 37200 ± 10500 ng·h/mL and the “CL/F CMS/CMS-E2” value [5, 11] was 9.90 ± 3.34 mL/min/kg. The “Cmax CMS/CMS-E2 in plasma” value [5, 11] was 19100 ± 4500 ng/mL, the “Tmax CMS/CMS-E2 in plasma” value [5, 11] was 0.500 ± 0.00 h and the “Vd/F CMS/CMS-E2” value [5, 11] was 0.464 ± 0.108 L/kg. For the same molecule, the “t1/2 CMS/CMS-E2 in plasma” value [5, 11] was 0.573 ± 0.16 h, the “AUC0-inf CMS/CMS-E2 in plasma” value [5, 14] was 226000 ± 125000 ng·h/mL and the “CL/F CMS/CMS-E2” value [5, 14] was 4.18 ± 2.56 mL/min/kg. For the same molecule, the “Cmax CMS/CMS-E2 in plasma” value [5, 14] was 50900 ± 23500 ng/mL, the “Tmax CMS/CMS-E2 in plasma” value [5, 14] was 1.75 ± 0.433 h and the “Vd/F CMS/CMS-E2” value [5, 14] was 0.497 ± 0.278 L/kg. For the same molecule, the “t1/2 CMS/CMS-E2 in plasma” value [5, 14] was 1.57 ± 0.522 h, the “S (slope between colistin/colistin B concentration in effect compartment and CR)” value (rats [7]; E = E0 + S·Ce) was 13.0 ± 3.52 mmol/g and the “Ke (rate from colistin/colistin B central compartment to effect compartment), BUN” value (rats [7]; indirect link PK-TD model, effect = BUN) was 0.182 ± 0.164 h⁻¹. The “Ke (rate from colistin/colistin B central compartment to effect compartment), CR” value (rats [7]; indirect link PK-TD model, effect = plasma CR) was 0.814 ± 0.524 h⁻¹, the “Tlag (lag time), BUN” value (rats [7]; reciprocal of Ke, effect = BUN) was 11.9 ± 9.46 h and the “Tlag (lag time), CR” value (rats [7]; reciprocal of Ke, effect = plasma CR) was 1.83 ± 1.05 h. For the same molecule, the “histological lesions during the first 2 h” value (rats [8]; PAS stain, single i.p. CMS or CMS-E2 20 mg/kg CBA) was “No obvious histological lesion”, the “maximal SQS” value (rats [8]; [11]) was 0.667 ± 0.577 and the “histological damage at time points other than 4 h” value (rats [8]; single i.p. CMS-E2 20 mg/kg CBA) was “no obvious damage was observed”. For the same molecule, the “recovery of histological damage at 24 h” value (rats [8]; [14]) was “all damage was completely recovered”, the “maximal SQS” value (rats [8]; [14]) was 2.33 ± 1.16 and the maximal tolerability dose (rats [9]) was 40 mg/kg CBA. The “peak BUN level” value (rats [10]; [11]) was 12.4 ± 5.21 mmol/L, the “peak CR level” value (rats [10]; [11]) was 33.4 ± 3.44 µmol/L and the “time of peak BUN” value (rats [10]; [11]) was 6.00 ± 0.00 h. The “time of peak CR level” value (rats [10]; [11]) was 4.67 ± 1.89 h, the “peak BUN level” value (rats [10]; [14]) was 23.0 ± 5.59 mmol/L and the “peak CR level” value (rats [10]; [14]) was 104 ± 40.4 µmol/L. For the same molecule, the “time of peak BUN” value (rats [10]; [14]) was 11.1 ± 3.00 h and the “time of peak CR level” value (rats [10]; [14]) was 8.86 ± 3.18 h.
